From ChEMBL document CHEMBL4622996, “Discovery of Vixotrigine: A Novel Use-Dependent Sodium Channel Blocker for the Treatment of Trigeminal Neuralgia” (ACS Med Chem Lett, 2020)
Activity calls are given as the source filed them. The calls are words filed in the database; no cut-off is given here.

Columns and labels:
[1] = target: T1, Sodium channel protein type 3 subunit alpha (Homo sapiens, UniProt Q9NY46); assay: Inhibition of Nav1.3 (unknown origin) expressed in HEK293 cells assessed as inhibition of sodium current incubated for 3 to 3.5 mins by electrophysiology assay; assay type: cell-based
How it was run: (§1)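 HEK293 cells stably expressing NaV1.3, grown in DMEM-F12 with 10% FBS at 37 °C, dissociated at 50–70% confluency; IonWorksHT planar patch clamp at 21–23 °C, amphotericin perforated access; intracellular K-gluconate 100, KCl 40, MgCl2 3.2, EGTA 3, HEPES 5 mM, pH 7.3.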
Target sequence in this assay (Q9NY46 whole entry): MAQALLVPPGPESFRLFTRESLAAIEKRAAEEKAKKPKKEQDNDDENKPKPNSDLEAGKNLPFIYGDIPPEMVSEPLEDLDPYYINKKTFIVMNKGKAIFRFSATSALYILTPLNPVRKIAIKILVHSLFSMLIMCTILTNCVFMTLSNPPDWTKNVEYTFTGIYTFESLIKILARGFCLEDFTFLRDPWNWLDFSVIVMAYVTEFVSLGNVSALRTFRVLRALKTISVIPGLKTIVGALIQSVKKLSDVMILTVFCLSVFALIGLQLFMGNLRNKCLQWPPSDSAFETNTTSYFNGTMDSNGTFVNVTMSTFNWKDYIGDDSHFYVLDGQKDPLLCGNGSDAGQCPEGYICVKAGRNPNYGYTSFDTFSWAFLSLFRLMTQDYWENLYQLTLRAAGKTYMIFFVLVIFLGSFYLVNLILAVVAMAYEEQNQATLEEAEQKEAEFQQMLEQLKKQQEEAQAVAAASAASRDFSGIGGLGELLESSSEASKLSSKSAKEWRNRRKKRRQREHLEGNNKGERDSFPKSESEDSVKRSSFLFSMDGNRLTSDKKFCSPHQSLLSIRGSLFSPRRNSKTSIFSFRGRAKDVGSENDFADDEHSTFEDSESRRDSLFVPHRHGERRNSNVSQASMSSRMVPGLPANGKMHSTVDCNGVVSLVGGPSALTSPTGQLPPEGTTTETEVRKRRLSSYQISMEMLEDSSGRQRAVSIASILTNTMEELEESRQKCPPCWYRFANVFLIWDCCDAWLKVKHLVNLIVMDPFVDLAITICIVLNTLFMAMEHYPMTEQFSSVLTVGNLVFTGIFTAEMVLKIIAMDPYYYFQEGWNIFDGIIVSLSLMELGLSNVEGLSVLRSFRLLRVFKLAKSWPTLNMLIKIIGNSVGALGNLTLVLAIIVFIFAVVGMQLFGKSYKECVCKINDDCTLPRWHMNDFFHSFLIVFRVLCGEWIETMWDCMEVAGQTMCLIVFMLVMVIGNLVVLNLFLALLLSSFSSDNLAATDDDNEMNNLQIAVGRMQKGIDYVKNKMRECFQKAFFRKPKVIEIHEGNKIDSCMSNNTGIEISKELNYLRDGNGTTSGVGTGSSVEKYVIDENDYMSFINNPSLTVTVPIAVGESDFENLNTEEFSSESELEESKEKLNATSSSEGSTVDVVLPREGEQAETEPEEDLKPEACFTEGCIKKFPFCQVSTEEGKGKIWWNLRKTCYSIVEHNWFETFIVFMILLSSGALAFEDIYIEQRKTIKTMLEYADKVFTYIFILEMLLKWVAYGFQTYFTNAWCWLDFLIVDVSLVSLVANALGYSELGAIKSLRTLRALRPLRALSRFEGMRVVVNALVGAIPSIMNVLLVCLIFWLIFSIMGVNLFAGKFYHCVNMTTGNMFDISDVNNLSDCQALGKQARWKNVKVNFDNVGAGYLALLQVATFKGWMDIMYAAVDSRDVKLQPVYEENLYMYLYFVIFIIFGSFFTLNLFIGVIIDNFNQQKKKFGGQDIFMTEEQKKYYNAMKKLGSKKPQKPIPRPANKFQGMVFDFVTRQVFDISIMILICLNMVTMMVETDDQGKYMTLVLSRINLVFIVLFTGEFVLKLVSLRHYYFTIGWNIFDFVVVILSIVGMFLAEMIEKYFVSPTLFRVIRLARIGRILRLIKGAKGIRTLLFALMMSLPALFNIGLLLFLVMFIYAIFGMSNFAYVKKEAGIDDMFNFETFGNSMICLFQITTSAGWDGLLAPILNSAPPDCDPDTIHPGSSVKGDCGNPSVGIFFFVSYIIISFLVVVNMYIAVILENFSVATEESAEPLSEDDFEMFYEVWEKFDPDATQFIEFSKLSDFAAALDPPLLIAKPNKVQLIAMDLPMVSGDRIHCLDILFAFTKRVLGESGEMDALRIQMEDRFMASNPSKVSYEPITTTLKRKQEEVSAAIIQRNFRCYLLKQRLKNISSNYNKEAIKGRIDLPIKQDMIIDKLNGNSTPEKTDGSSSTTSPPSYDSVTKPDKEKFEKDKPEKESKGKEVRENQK

[2] = Oral bioavailability in rat at 3 mg/kg; assay type: ADME, organism-based; conditions: in vivo
[3] = Total blood clearance in rat blood at 0.5 mg/kg, iv; assay type: ADME, organism-based
[4] = target: Voltage-gated inwardly rectifying potassium channel KCNH2 (Homo sapiens, UniProt Q12809); assay: Inhibition of human ERG; conditions: for inhibition (INH): human
Sequence of Voltage-gated inwardly rectifying potassium channel KCNH2 (Q12809 whole entry): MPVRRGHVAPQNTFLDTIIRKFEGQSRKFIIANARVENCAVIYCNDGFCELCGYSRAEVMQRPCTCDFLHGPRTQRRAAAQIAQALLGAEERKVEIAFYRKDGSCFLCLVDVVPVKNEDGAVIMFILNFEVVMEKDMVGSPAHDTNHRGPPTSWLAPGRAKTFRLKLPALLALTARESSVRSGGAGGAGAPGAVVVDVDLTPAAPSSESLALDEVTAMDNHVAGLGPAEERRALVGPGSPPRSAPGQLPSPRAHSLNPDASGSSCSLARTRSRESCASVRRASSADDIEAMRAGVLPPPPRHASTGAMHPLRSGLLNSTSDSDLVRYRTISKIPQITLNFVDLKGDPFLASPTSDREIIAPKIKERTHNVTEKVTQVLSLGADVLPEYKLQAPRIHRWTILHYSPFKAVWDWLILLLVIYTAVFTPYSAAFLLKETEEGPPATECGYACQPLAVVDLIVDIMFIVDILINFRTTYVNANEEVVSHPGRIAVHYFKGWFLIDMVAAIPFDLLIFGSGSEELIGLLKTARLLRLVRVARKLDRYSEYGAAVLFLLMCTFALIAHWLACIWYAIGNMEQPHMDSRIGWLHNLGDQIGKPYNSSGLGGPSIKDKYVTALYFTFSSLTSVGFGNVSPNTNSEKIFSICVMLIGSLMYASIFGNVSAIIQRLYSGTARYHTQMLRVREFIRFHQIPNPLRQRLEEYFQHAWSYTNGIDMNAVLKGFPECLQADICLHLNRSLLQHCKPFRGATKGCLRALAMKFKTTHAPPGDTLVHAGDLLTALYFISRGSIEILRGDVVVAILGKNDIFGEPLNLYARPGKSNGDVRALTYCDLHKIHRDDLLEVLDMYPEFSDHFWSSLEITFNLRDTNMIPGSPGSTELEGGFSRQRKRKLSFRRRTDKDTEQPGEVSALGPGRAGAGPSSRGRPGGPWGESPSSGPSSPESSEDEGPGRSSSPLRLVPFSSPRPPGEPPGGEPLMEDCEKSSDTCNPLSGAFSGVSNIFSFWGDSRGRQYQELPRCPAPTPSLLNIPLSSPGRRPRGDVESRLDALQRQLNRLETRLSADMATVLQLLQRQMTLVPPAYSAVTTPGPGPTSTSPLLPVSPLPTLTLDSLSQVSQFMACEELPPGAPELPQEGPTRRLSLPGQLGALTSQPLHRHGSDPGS

Homo sapiens = organism: Homo sapiens; assay: Selectivity ratio of UD15 to IC50 of Nav1.3 (unknown origin) expressed in HEK293 cells; assay type: cell-based
[5] = target: T1, Sodium channel protein type 3 subunit alpha; assay: Inhibition of Nav1.3 (unknown origin) expressed in HEK293 cells assessed as 15% inhibition of sodium current incubated for 3 to 3.5 mins by electrophysiology assay; assay type: cell-based; how it was run: as §1
Target sequence in this assay (Q9NY46 whole entry, looked up): as the sequence (Q9NY46 whole entry) above

[6] = Ratio of drug level in brain to blood in rat; assay type: ADME, tissue-based; conditions: read-out: Kbb
[7] = Fraction unbound in rat brain; assay type: ADME, tissue-based
[8] = Fraction unbound in rat blood; assay type: ADME, tissue-based
[9] = Fraction unbound in rat plasma; assay type: ADME, cell-free
Rattus norvegicus = assay: Antinociceptive activity in rat model of chronic constriction injury-induced neuropathic pain assessed as inhibition of CCI-induced mechanical allodynia at 30 mg/kg, po BID administered 22 days post surgery and measured on day 1, 6 and 8; assay type: functional, organism-based
How it was run: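 Chronic constriction injury model of neuropathic pain. Dosed orally twice daily as the positive-control arm of a study that also tested 0.5 and 5 mg/kg oral BID groups. Dosing started during day 22. Mechanical allodynia was measured on dosing days 1, 6 and 8.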

Row | Compound | IC50 [1] [µM] | IC50 [4] [µM] | Selectivity ratio (Homo sapiens) | log(activity) [5] | other results
1 | C[C@H](NC1CCOc2cc(OCc3ccccc3F)ccc21)C(N)=O (some centres not stated) | > 79.4 | – | – | – | –
2 | NC(=O)[C@@H]1CC[C@H](c2ccc(Oc3ccccc3)cc2)N1 | 100 | 12.6 | 31 | -5.4 | bioavailability [2]: 25%; clearance [3]: 40 mL/min/kg; Kp [6]: 4.8
3 | NC(=O)[C@H]1CC[C@@H](c2ccc(OCc3ccccc3F)cc2)N1 | 63.1 | 10 | – | -5.4 | –
4 | NC(=O)[C@@H]1CC[C@H](c2ccc(OCc3ccccc3F)cc2F)N1 | > 100 | 12.6 | 42 | -5.6 | fraction unbound [7]: 0.009
5 | C[C@@H](C(N)=O)N1CCCC1c1ccc(OCc2ccccc2F)cc1 (single isomer, unassigned; isomer 2) [listing 1 of 2 here] | 39.8 | – | – | – | –
6 | NC(=O)[C@H]1CCC[C@@H](c2ccc(OCc3cccc(F)c3)cc2)N1 (stereo in doubt) | 39.8 | 3.16 | 11 | -5.4 | –
7 | O=C1NCCC1NCc1ccc(OCc2ccccc2F)cc1 (configuration not stated) | 126 | – | 8 | -4.8 | –
8 | CNC(=O)[C@@H]1CC[C@H](c2ccc(OCc3ccccc3F)cc2)N1 | > 63.1 | 25.1 | – | -5.3 | fraction unbound [7]: 0.015
9 | CC(C(N)=O)N1CCOc2cc(OCc3ccccc3F)ccc2C1 (configuration not stated) | > 63.1 | – | – | -4.6 | –
10 | NC(=O)CN1Cc2ccc(OCc3ccccc3F)cc2C1 | > 100 | – | – | – | –
11 | NC(=O)[C@@H]1CCCN1Cc1ccc(OCc2ccccc2F)cc1 | 79.4 | – | 64 | -5.8 | inhibition (INH) [4]: Active
12 | C[C@@H](Oc1ccc([C@H]2CC[C@@H](C(N)=O)N2)cc1)c1ccccc1 | 31.6 | 3.98 | 9 | -5.5 | –
13 | NC(=O)C1Cc2cc(OCc3ccccc3F)ccc2CN1 (configuration not stated) | 20 | – | 1.3 | -4.8 | –
14 | NC(=O)[C@H]1CC[C@H](c2ccc(OCc3ccccc3F)cc2)N1 | > 79.4 | 6.31 | – | -5.4 | –
15 | NC(=O)[C@@H]1CC[C@H](c2ccc(OCc3ccccc3F)cn2)N1 | 63.1 | 15.8 | 6 | -4.8 | –
16 | NC(=O)CN1CCCc2cc(OCc3ccccc3F)ccc2C1 | > 79.4 | – | – | – | –
17 | NC(=O)[C@@H]1CC[C@H](c2cccc(Oc3ccccc3)c2)N1 | > 100 | 63.1 | – | -4.7 | –
18 | N#Cc1ccccc1Oc1ccc([C@H]2CC[C@@H](C(N)=O)N2)cc1 | > 100 | 3.98 | – | -4.6 | fraction unbound [8]: 0.12; fraction unbound [7]: 0.076
19 | C[C@@H](C(N)=O)N1CCCC1c1ccc(OCc2ccccc2F)cc1 (some centres not stated) [listing 1 of 2 here] | – | – | 14 | -5.5 | –
20 | NC(=O)[C@@H]1CC[C@H](c2ccc(OCc3cccc(F)c3)cc2)N1 | > 100 | 3.16 | – | -5.5 | fraction unbound [9]: 0.033; fraction unbound [7]: 0.01
21 | NC(=O)[C@@H]1CSc2cc(OCc3ccccc3F)ccc2CN1 | > 100 | – | – | -4.7 | –
22 | NC(=O)[C@@H]1CC[C@H](c2ccc(OCc3ccccc3)cc2)N1 | > 63.1 | 7.94 | 37 | -5.6 | –

Row | Compound | IC50 [1] [µM] | IC50 [4] [µM] | Selectivity ratio (Homo sapiens) | log(activity) [5] | other results
23 | O=C1CN(Cc2ccc(OCc3ccccc3F)cc2)CCN1 | > 79.4 | – | – | – | –
24 | NC(=O)CNC1CCc2cc(OCc3ccccc3F)ccc21 (configuration not stated) | 31.6 | – | 1.3 | -5.5 | inhibition (INH) [4]: Active
25 | N#Cc1ccc(COc2ccc([C@H]3CC[C@@H](C(N)=O)N3)cc2)cc1 | > 63.1 | 7.94 | – | -5 | –
26 | NC(=O)[C@@H]1CC[C@H](c2ccc(OCc3ccc(F)cc3)cc2)N1 | > 63.1 | 7.94 | – | -5 | bioavailability [2]: 31%; clearance [3]: 91 mL/min/kg; Kp [6]: 3.5
27 | NCC1(CC(=O)O)CCCCC1 | – | – | – | – | Activity (Rattus norvegicus): Active
28 | C[C@@H](C(N)=O)N1CCc2cc(OCc3ccccc3F)ccc2C1 | > 79.4 | – | – | – | –
29 | N#Cc1ccccc1COc1ccc([C@H]2CC[C@@H](C(N)=O)N2)cc1 | > 63.1 | 15.8 | – | -5.3 | bioavailability [2]: 39%; clearance [3]: 37 mL/min/kg; fraction unbound [9]: 0.12; fraction unbound [7]: 0.063; Kp [6]: 0.8
30 | NC(=O)CN1CCOc2cc(OCc3ccccc3)ccc2C1 | > 79.4 | – | – | – | –
31 | NC(=O)[C@@H]1CC[C@H](c2ccc(Oc3ccc(F)cc3)cc2)N1 | > 100 | 5.01 | – | -5.3 | fraction unbound [9]: 0.11; fraction unbound [7]: 0.016
32 | NC(=O)[C@@H]1CCC[C@H](c2ccc(OCc3cccc(F)c3)cc2)N1 (stereo in doubt) | 39.8 | 31.6 | 7 | -5.4 | fraction unbound [9]: 0.04; fraction unbound [7]: 0.01
33 | NC(=O)[C@@H]1CC[C@H](c2ccc(Oc3cccc(F)c3)cc2)N1 | 100 | 7.94 | 29 | -5.5 | –
34 | NC(=O)[C@@H]1CSC[C@H](c2ccc(OCc3cccc(F)c3)cc2)N1 (racemic) | > 89.1 | – | – | < -4.05 | –
35 | C[C@H](NC1CCCc2cc(OCc3ccccc3F)ccc21)C(N)=O (some centres not stated) | 63.1 | – | 24 | -5.6 | inhibition (INH) [4]: Active
36 | C[C@@H](C(N)=O)N1CCCC1c1ccc(OCc2ccccc2F)cc1 (some centres not stated) [listing 2 of 2 here] | 50.1 | – | – | – | inhibition (INH) [4]: Active
37 | C[C@@H](C(N)=O)N1CCCC1c1ccc(OCc2ccccc2F)cc1 (single isomer, unassigned; isomer 2) [listing 2 of 2 here] | – | – | 29 | -5.9 | –
38 | N#Cc1cccc(COc2ccc([C@H]3CC[C@@H](C(N)=O)N3)cc2)c1 | > 63.1 | – | – | -5.2 | –
39 | N#Cc1cc([C@H]2CC[C@@H](C(N)=O)N2)ccc1OCc1ccccc1F | > 50.1 | – | – | -4.8 | –
40 | CN1[C@@H](c2ccc(OCc3ccccc3F)cc2)CC[C@H]1C(N)=O | > 100 | 50.1 | 2 | -4.4 | –
41 | NC(=O)C1CCC(c2ccc(OCc3ccccc3F)cc2)N1 (configuration not stated) | 63.1 to 100 | – | – | -5.4 | –
42 | NC(=O)[C@@H]1CC[C@@H](c2ccc(OCc3ccccc3F)cc2)N1 | 100 | 5.01 | – | -5.5 | –
43 | COc1cc([C@H]2CC[C@@H](C(N)=O)N2)ccc1OCc1ccccc1F | 63.1 | 3.98 | 10 | -5.2 | fraction unbound [7]: 0.033
44 | NC(=O)CNCc1ccc(OCc2ccccc2F)cc1 | 50.1 | – | 11 | -5.4 | –
